These results are taken from PMC6474823 (Molecular cell, 2019).

The test deals with Hck^3D V284C (Homo sapiens, UniProt P08631, V276C). Briefly: Inhibitor IC50 determination, fluorescent SFK peptide kinase assay. Type of test: biochemical. As to conditions: 1 mM ATP. The method, boiled down:
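Kinase concentrations were set in the linear range by prior titration: Src3D WT or V284C at 7.5 nM, Hck3D WT or V284C at 5 nM. Kinase was incubated 30 min with test compound (30 μM top, 3-fold serial dilutions, 10 points) and 1 mM ATP in HEPES pH 7.5 buffer with MgCl2, EGTA, BSA, vanadate and BME. Then 20 μM pyrene-labelled SFK peptide was added for 2 h. Fluorescence was read at ex 344/em 405 nm, in triplicate.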

Hck^3D V284C, sequence (P08631 81-526 V276C): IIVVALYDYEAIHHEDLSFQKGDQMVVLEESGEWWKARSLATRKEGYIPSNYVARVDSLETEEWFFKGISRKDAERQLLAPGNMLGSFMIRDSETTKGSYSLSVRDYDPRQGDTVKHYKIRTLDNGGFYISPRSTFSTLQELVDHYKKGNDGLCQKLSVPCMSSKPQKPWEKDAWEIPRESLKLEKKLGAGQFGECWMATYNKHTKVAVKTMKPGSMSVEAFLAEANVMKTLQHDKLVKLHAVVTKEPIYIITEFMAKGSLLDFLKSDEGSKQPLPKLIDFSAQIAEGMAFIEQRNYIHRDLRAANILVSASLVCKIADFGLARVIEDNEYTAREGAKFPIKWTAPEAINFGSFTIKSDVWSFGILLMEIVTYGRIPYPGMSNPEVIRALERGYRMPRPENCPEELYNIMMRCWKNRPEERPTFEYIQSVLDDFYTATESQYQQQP

Turning to `CNC(=O)C(C#N)=Cc1c(C#Cc2cc(NC(=O)c3cccc(C(F)(F)F)c3)ccc2C)c2cncnc2n1CCOC` [compound 3, (E)- and (Z)-N-(3-((6-(2-cyano-3-(methylamino)-3-oxoprop-1-en-1-yl)-7-(2-methoxyethyl)-7H-pyrrolo[2,3-d]pyrimidin-5-yl)ethynyl)-4-methylphenyl)-3-(trifluoromethyl)benzamide], the “inhibition of Hck V284C (IC50, Figure 4C)” value is listed as “potently inhibited”.
